Data: ChEMBL document CHEMBL1641444, “Synthesis and evaluation of 6-[1-(2-[(18)F]fluoro-3-pyridyl)-5-methyl-1H-1,2,3-triazol-4-yl]quinoline for positron emission tomography imaging of the metabotropic glutamate receptor type 1 in brain” (Bioorg Med Chem, 2011)

How the values were obtained:
[1] = Biodistribution in olfactory bulb of Sprague-Dawley rat at 17 MBq, iv after 15 mins by dissection method; format: ADME, organism-based; settings: in vivo, 0.25 h
Procedure, shortened: (§1)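 [¹⁸F]7a in saline (average 17 MBq/200 µL, 0.11 nmol) was given by tail vein. Rats were killed by cervical dislocation at 5, 15 or 30 min, with three rats per time point. Tissue radioactivity was measured by gamma counting, decay-corrected and expressed as %ID per gram of wet tissue.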

Kidney [2] = assay: Biodistribution in kidney of Sprague-Dawley rat at 17 MBq, iv after 5 mins by dissection method; format: ADME, organism-based; settings: in vivo
Procedure, shortened: (§2)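 The [18F]ligand was given to rats as a saline solution (average 17 MBq, about 0.11 nmol) via the tail vein. Three rats per time point were killed by cervical dislocation at 5, 15 and 30 min. Dissected tissues were gamma-counted with decay correction, and results are expressed as % injected dose per gram of wet tissue.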

Lung = assay: Biodistribution in lung of Sprague-Dawley rat at 17 MBq, iv after 30 mins by dissection method; format: ADME, organism-based; settings: in vivo, 0.5 h; procedure, shortened: as §1
Liver [3] = assay: Biodistribution in liver of Sprague-Dawley rat at 17 MBq, iv after 5 mins by dissection method; format: ADME, organism-based; settings: in vivo; procedure, shortened: as §1
Kidney [4] = assay: Biodistribution in kidney of Sprague-Dawley rat at 17 MBq, iv after 30 mins by dissection method; format: ADME, organism-based; settings: in vivo, 0.5 h; procedure, shortened: as §2
[5] = Biodistribution in pons-medulla of Sprague-Dawley rat at 17 MBq, iv after 5 mins by dissection method; format: ADME, organism-based; settings: in vivo; procedure, shortened: as §1
Hippocampus [6] = assay: Biodistribution in hippocampus of Sprague-Dawley rat at 17 MBq, iv after 5 mins by dissection method; format: ADME, organism-based; settings: in vivo; procedure, shortened: as §2
Muscle tissue [7] = assay: Biodistribution in muscle of Sprague-Dawley rat at 17 MBq, iv after 30 mins by dissection method; format: ADME, organism-based; settings: in vivo, 0.5 h; procedure, shortened: as §1
Muscle tissue [8] = assay: Biodistribution in muscle of Sprague-Dawley rat at 17 MBq, iv after 5 mins by dissection method; format: ADME, organism-based; settings: in vivo; procedure, shortened: as §1
Striatum = assay: Biodistribution in striatum of Sprague-Dawley rat at 17 MBq, iv after 5 mins by dissection method; format: ADME, organism-based; settings: in vivo; procedure, shortened: as §1
Kidney [9] = assay: Biodistribution in kidney of Sprague-Dawley rat at 17 MBq, iv after 15 mins by dissection method; format: ADME, organism-based; settings: in vivo, 0.25 h; procedure, shortened: as §2
[10] = Ratio of drug uptake in Sprague-Dawley rat hippocampus to medulla at 17 MBq, iv after 10 to 15 mins by small-animal PET; settings: in vivo
Liver [11] = assay: Biodistribution in liver of Sprague-Dawley rat at 17 MBq, iv after 15 mins by dissection method; format: ADME, organism-based; settings: in vivo, 0.25 h; procedure, shortened: as §2
Bone [12] = assay: Biodistribution in bone of Sprague-Dawley rat at 17 MBq, iv after 30 mins by dissection method; format: ADME, organism-based, Bone element; settings: in vivo, 0.5 h; procedure, shortened: as §2
Cerebral cortex = assay: Biodistribution in cerebral cortex of Sprague-Dawley rat at 17 MBq, iv after 15 mins by dissection method; format: ADME, organism-based; settings: in vivo, 0.25 h; procedure, shortened: as §2
Hippocampus [13] = assay: Biodistribution in hippocampus of Sprague-Dawley rat at 17 MBq, iv after 30 mins by dissection method; format: ADME, organism-based; settings: in vivo, 0.5 h; procedure, shortened: as §2
Bone [14] = assay: Biodistribution in bone of Sprague-Dawley rat at 17 MBq, iv after 15 mins by dissection method; format: ADME, organism-based, Bone element; settings: in vivo, 0.25 h; procedure, shortened: as §2
Blood = assay: Biodistribution in blood of Sprague-Dawley rat at 17 MBq, iv after 5 mins by dissection method; format: ADME, organism-based; settings: in vivo; procedure, shortened: as §2
[15] = Biodistribution in olfactory bulb of Sprague-Dawley rat at 17 MBq, iv after 30 mins by dissection method; format: ADME, organism-based; settings: in vivo, 0.5 h; procedure, shortened: as §1
Bone [16] = assay: Biodistribution in bone of Sprague-Dawley rat at 17 MBq, iv after 5 mins by dissection method; format: ADME, organism-based, Bone element; settings: in vivo; procedure, shortened: as §2
[17] = Metabolic stability in plasma of ddy mouse assessed as reduction of parent compound level at 3.7 MBq, iv after 30 mins by HPLC analysis; set-up: scale not given: the % may be the effect or the level left; settings: 0.5 h
Heart = assay: Biodistribution in heart of Sprague-Dawley rat at 17 MBq, iv after 15 mins by dissection method; format: ADME, organism-based; settings: in vivo, 0.25 h; procedure, shortened: as §2
[18] = Ratio of drug uptake in Sprague-Dawley rat thalamus to medulla at 17 MBq, iv after 10 to 15 mins by small-animal PET; settings: in vivo
Cerebellum = assay: Biodistribution in cerebellum of Sprague-Dawley rat at 17 MBq, iv after 15 mins by dissection method; format: ADME, organism-based; settings: in vivo, 0.25 h; procedure, shortened: as §2
Spleen = assay: Biodistribution in spleen of Sprague-Dawley rat at 17 MBq, iv after 15 mins by dissection method; format: ADME, organism-based; settings: in vivo, 0.25 h; procedure, shortened: as §1
[19] = Metabolic stability in plasma of ddy mouse assessed as reduction of parent compound level at 3.7 MBq, iv after 15 mins by HPLC analysis; set-up: scale not given: the % may be the effect or the level left; settings: 0.25 h
[20] = Biodistribution in small intestine of Sprague-Dawley rat at 17 MBq, iv after 30 mins by dissection method; format: ADME, organism-based; settings: in vivo, 0.5 h; procedure, shortened: as §1

Drug uptake [1]: 0.24 % ID/g
Drug uptake (Kidney [2]): 0.76 % ID/g
Drug uptake (Lung): 0.17 % ID/g
Drug uptake (Liver [3]): 2.3 % ID/g
Drug uptake (Kidney [4]): 0.39 % ID/g
Drug uptake [5]: 0.47 % ID/g
Drug uptake (Hippocampus [6]): 0.58 % ID/g
Drug uptake (Muscle tissue [7]): 0.1 % ID/g
Drug uptake (Muscle tissue [8]): 0.28 % ID/g
Drug uptake (Striatum): 0.54 % ID/g
Drug uptake (Kidney [9]): 0.57 % ID/g
Ratio [10]: 1.42
Drug uptake (Liver [11]): 2.04 % ID/g
Drug uptake (Bone [12]): 0.22 % ID/g
Drug uptake (Cerebral cortex): 0.2 % ID/g
Drug uptake (Hippocampus [13]): 0.09 % ID/g
Drug uptake (Bone [14]): 0.15 % ID/g
Drug uptake (Blood): 0.38 % ID/g
Drug uptake [15]: 0.1 % ID/g
Drug uptake (Bone [16]): 0.22 % ID/g
Stability [17]: 4%
Drug uptake (Heart): 0.24 % ID/g
Ratio [18]: 1.91
Drug uptake (Cerebellum): 0.54 % ID/g
Drug uptake (Spleen): 0.25 % ID/g
Stability [19]: 23%
Drug uptake [20]: 1.74 % ID/g
SMILES: Cc1c(-c2ccc3ncccc3c2)nnn1-c1cccnc1[18F]
